Measurements pooled from the literature.
Target: Epithelial discoidin domain-containing receptor 1 (DDR1, Homo sapiens, UniProt Q08345)

c1cncc(-c2cccc(Nc3nccc(NC4CCCCC4)n3)c2)c1  remaining binding (binding; competition with immobilised ligand; 10 µM): 27%
CC(=O)Nc1c(C(C)=O)c(=O)n(C)c2nc(-c3ccc(Cl)cc3Cl)c(-c3ccc(Cl)cc3)cc12  remaining binding (cell-free assay; competition with immobilised ligand; 1 µM): 100%
CN(C)c1nccc(-c2cnn3ncccc23)n1  remaining binding (binding; 1 µM): 100%
CNC(=O)Nc1ccc2c(c1)CC[C@@]21OC(=O)N(CC(=O)N(Cc2ccc(F)cc2)[C@@H](C)C(F)(F)F)C1=O  remaining binding (cell-free assay; competition with immobilised ligand; 1 µM): 100%
CN(c1nccc(-c2cnn3ncccc23)n1)C1CC1  remaining binding (binding; 1 µM): 80%
O=C(c1ccc(Nc2ncc(Cl)c(-c3cc4ccccc4s3)n2)cc1)N1CCC(N2CCCC2)CC1  remaining binding (binding; competition with immobilised ligand; 1 µM): 0.4%
CN(C)c1ncc(F)c(-c2cnn3ncccc23)n1  remaining binding (binding; 1 µM): 89%
CCCOc1ccc([C@H]2[C@H](C(=O)O)[C@@H](c3ccc4c(c3)OCO4)CN2CC(=O)Nc2c(CC)cccc2CC)cc1  remaining binding (cell-free assay; competition with immobilised ligand; 1 µM): 100%
Nc1ncc2c(n1)-c1c([nH]c3ccc(C#CC4CC4)cc13)CCCC2  remaining binding (binding; competition with immobilised ligand; 1 µM): 100%
CC(=O)c1c(NS(C)(=O)=O)c2cc(-c3ccc(Cl)cc3)c(-c3ccc(Cl)cc3Cl)nc2n(C)c1=O  remaining binding (cell-free assay; competition with immobilised ligand; 1 µM): 100%
COc1cnc(Nc2cccc(S(N)(=O)=O)c2)nc1N1CCN(c2ccccc2)C(=O)C1  remaining binding (binding; competition with immobilised ligand; 1 µM): 100%
N[C@H]1CCN(c2nccc(-c3cnn4ncccc34)n2)C1  remaining binding (binding; 1 µM): 100%
O=C(c1ccc(Nc2nccc(-c3cc4ccccc4s3)n2)cc1)N1CCC(N2CCCC2)CC1  remaining binding (binding; competition with immobilised ligand; 1 µM): 2.1%
CNC(=O)[C@@H]1CC[C@@H](n2c(-c3ccc4cnccc4c3)nc3ccc(C(=O)NCc4cccc(C(N)=O)c4)cc32)C1  remaining binding (binding; competition with immobilised ligand; 1 µM): 100%
COc1ccnn2ncc(-c3ccnc(N(C)C)n3)c12  remaining binding (binding; 1 µM): 100%
O=C(Nc1c[nH]nc1C(=O)NC1CCNCC1)c1cc(F)cc(F)c1  remaining binding (binding; competition with immobilised ligand; 1 µM): 100%
CS(=O)(=O)c1cc(C2(NC(=O)c3cncc4c3cnn4-c3ccc(F)cc3)CC2)ccn1  remaining binding (cell-free assay; competition with immobilised ligand; 1 µM): 100%
O=C(c1ccc(Nc2ncc(Cl)c(-c3ccc(Cl)s3)n2)cc1)N1CCC(N2CCCC2)CC1  remaining binding (binding; competition with immobilised ligand; 1 µM): 12%
C[C@@H]1CCN(c2nccc(-c3cnn4ncccc34)n2)C1  remaining binding (binding; 1 µM): 100%
Cc1cc(NC(=O)c2cccc(S(F)(F)(F)(F)F)c2)cc(-n2ccn3nc(-c4cccnc4)cc23)c1  remaining binding (cell-free assay; competition with immobilised ligand; 1 µM): 0%
